This note sets out measurements from ChEMBL document CHEMBL4732129, “Rationally designed N-phenylsulfonylindoles as a tool for the analysis of the non-basic 5-HTR ligands binding mode” (Eur J Med Chem, 2021).

The structures appear in SMILES notation. The source made the active and inactive calls. The calls are words filed in the database; no cut-off is given here.

In data set [1] the target is 5-hydroxytryptamine receptor 7 (Homo sapiens) (UniProt P34969). The experiment in a line: Displacement of [3H]-5-CT from 5-HT7b receptor (unknown origin) incubated for 1 hr by microbeta counting method. The method, boiled down: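 Membranes from thawed cell pellets, homogenized and centrifuged twice at 35 000 g (20 min, 4°C) with a 15 min 37°C incubation between spins. Buffer 50 mM Tris–HCl, 4 mM MgCl2, 10 μM pargyline, 0.1% ascorbate. Radioligand 0.6 nM [3H]-5-CT. Nonspecific binding defined with 10 μM 5-HT. Incubated 1 h at 37°C, ended by rapid filtration. Triplicates at 7–8 concentrations (10⁻¹¹–10⁻⁴ M). Ki by Cheng-Prusoff, means of ≥2 experiments.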

Another data set concerns the target D(2) dopamine receptor (Homo sapiens, UniProt P14416). The experiment in a line: Displacement of [3H]-Raclopride from dopamine D2 receptor (unknown origin) incubated for 1 hr by microbeta counting method. The gist of the method:
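D2L receptor membranes from cell pellets, homogenized and spun twice at 35 000 g with a 15 min 37°C step between spins. Buffer 50 mM Tris–HCl, 1 mM EDTA, 4 mM MgCl2, 120 mM NaCl, 5 mM KCl, 1.5 mM CaCl2, 0.1% ascorbate. Radioligand [3H]-raclopride. Nonspecific binding defined with 1 μM (+)butaclamol. Incubated 1 h at 37°C, then filtered. Triplicates at 7–8 concentrations (10⁻¹¹–10⁻⁴ M). Ki by Cheng-Prusoff, means of ≥2 experiments.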

The target in data set [2] is T1, 5-hydroxytryptamine receptor 1A (Homo sapiens) (UniProt P08908).
T1 sequence (whole entry): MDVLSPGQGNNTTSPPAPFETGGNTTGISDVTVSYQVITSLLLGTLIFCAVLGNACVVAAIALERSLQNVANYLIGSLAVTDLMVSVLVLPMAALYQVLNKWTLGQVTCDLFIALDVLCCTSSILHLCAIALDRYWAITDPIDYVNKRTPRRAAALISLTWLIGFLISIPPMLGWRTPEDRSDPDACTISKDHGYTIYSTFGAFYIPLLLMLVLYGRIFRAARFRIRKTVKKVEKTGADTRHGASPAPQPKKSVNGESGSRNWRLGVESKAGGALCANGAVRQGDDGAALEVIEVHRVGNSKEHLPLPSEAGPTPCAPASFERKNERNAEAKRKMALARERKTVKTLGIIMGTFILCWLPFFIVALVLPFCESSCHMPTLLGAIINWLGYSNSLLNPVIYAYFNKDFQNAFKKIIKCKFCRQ
The experiment in a line: (§1) Displacement of [3H]-8-OH-DPAT from 5-HT1A receptor (unknown origin) incubated for 1 hr by microbeta counting method. The method, boiled down: (§2)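 Membranes prepared from cell pellets by homogenization and two 35 000 g spins with a 15 min 37°C step between them. Buffer 50 mM Tris–HCl, 0.1 mM EDTA, 4 mM MgCl2, 10 μM pargyline, 0.1% ascorbate. Radioligand 1.5 nM [3H]-8-OH-DPAT. Nonspecific binding defined with 10 μM 5-HT. Incubated 1 h at room temperature, then filtered. Triplicates at 7–8 concentrations (10⁻¹¹–10⁻⁴ M). Ki by Cheng-Prusoff, means of ≥2 experiments.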

The nature of data set [3]: Dissociation constant, pKa of the compound. It is filed as physicochemical.
Data set [4] addresses 5-hydroxytryptamine receptor 6 (Homo sapiens, UniProt P50406). In words: Displacement of [3H]-LSD from human 5-HT6 receptor incubated for 1 hr by microbeta counting method. The method, boiled down: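 Human receptor membranes from homogenized cell pellets, centrifuged twice at 35 000 g with a 15 min 37°C incubation between spins. Buffer 50 mM Tris–HCl, 0.5 mM EDTA, 4 mM MgCl2. Radioligand 2 nM [3H]-LSD. Nonspecific binding defined with 10 μM methiothepine. Incubated 1 h at 37°C, ended by filtration. Triplicates at 7–8 concentrations (10⁻¹¹–10⁻⁴ M). Ki by Cheng-Prusoff, means of ≥2 experiments.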

Data set [5] deals with 5-hydroxytryptamine receptor 2A (Homo sapiens, UniProt P28223). The experiment in a line: Binding affinity to 5-HT2A receptor (unknown origin) incubated for 1 hr by microbeta counting based displacement assay.
In data set [6] the target is T2, 5-hydroxytryptamine receptor 1A (Homo sapiens, UniProt P08908).
T2 sequence (P08908 whole entry): T1 sequence (whole entry)
The description is as §1. The method, boiled down:
as §2

Sequence of 5-hydroxytryptamine receptor 6 (P50406 whole entry): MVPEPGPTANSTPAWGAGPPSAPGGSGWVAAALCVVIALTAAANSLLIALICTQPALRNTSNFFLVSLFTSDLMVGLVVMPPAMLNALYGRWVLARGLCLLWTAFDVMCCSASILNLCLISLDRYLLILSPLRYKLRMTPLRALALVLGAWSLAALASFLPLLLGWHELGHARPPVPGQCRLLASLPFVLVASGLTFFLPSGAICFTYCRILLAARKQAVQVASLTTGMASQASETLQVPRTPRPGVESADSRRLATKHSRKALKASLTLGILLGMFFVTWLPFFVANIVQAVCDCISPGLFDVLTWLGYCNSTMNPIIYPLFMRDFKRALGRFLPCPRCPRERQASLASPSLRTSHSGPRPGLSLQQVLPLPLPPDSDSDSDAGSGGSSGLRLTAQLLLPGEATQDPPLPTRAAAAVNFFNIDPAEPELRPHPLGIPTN
Sequence of 5-hydroxytryptamine receptor 2A (P28223 whole entry): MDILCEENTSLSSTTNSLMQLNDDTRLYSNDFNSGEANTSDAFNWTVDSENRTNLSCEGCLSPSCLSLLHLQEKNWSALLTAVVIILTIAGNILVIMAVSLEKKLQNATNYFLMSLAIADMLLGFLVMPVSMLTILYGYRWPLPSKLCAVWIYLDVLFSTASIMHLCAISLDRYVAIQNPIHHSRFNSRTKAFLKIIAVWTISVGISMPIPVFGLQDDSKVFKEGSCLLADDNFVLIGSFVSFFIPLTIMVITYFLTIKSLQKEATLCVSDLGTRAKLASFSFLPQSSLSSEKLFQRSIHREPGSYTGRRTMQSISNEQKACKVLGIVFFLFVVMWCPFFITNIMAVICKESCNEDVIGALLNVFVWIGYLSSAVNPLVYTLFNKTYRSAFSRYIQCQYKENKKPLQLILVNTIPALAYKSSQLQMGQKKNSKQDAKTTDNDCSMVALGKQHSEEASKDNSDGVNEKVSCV
Sequence of D(2) dopamine receptor (P14416 whole entry): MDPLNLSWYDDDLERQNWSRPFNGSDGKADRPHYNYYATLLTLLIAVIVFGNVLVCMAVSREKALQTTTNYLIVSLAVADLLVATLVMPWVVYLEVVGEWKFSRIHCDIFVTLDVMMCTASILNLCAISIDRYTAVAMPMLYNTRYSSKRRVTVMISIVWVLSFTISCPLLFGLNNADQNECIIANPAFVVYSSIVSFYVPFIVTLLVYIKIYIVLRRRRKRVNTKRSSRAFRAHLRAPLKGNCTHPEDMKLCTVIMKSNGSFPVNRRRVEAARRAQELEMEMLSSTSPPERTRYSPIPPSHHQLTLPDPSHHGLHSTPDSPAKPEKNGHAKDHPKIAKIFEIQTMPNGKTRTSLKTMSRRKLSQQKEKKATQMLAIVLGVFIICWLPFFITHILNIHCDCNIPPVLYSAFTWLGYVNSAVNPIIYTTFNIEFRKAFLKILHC
Sequence of 5-hydroxytryptamine receptor 7 (Homo sapiens) (P34969 whole entry): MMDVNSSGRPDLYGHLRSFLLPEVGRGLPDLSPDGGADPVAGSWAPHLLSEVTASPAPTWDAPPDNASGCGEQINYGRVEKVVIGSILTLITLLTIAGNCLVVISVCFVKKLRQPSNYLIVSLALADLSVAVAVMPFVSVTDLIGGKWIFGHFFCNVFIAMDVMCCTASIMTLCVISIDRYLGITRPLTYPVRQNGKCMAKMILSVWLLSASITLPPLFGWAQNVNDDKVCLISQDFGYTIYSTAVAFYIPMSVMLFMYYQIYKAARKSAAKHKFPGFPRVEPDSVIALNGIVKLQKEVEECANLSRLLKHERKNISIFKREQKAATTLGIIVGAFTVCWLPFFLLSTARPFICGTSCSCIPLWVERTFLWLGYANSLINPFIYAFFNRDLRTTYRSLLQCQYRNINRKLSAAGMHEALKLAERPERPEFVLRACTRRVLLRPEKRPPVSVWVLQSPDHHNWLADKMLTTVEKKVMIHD

As to `CN(C)c1cccc2c1ccn2S(=O)(=O)c1ccccc1`, the outcome (in data set [1]; at D(2) dopamine receptor; in data set [2]; in data set [5]) was inactive. Also, the pKa in data set [3] was 5. The molecule further registered an inhibition constant Ki in data set [4] of 65 nM. As to `CN1CCN(c2ccc3c(ccn3S(=O)(=O)c3ccccc3)c2)CC1`, in data set [3], the pKa was found to be 7.4. In addition, in data set [4], the Ki was found to be 27 nM.

Take `CN(C)c1ccc2c(ccn2S(=O)(=O)c2ccccc2)c1`: the pKa in data set [3] came out at 3.3. This molecule also showed a Ki in data set [4] of 82 nM. In turn, `O=S(=O)(c1ccccc1)n1ccc2ccc(N3CCN(CC(F)(F)F)CC3)cc21` gave a pKa in data set [3] of 3.6. The same molecule displayed a Ki in data set [4] of 1200 nM. The molecule `CN1CCN(c2cn(S(=O)(=O)c3ccccc3)c3ccccc23)CC1` showed a pKa in data set [3] of 7.4. As for `CN(C)c1cn(S(=O)(=O)c2ccccc2)c2ccccc12`, the pKa in data set [3] stood at 4.2. The Ki in data set [4] was determined as 474 nM. As to `CN1CCN(c2ccc3ccn(S(=O)(=O)c4ccccc4)c3c2)CC1`, the inhibitory constant (Ki) on D(2) dopamine receptor stood at 241 nM; in data set [6] it was 247 nM; in data set [4], 9 nM. Also, the pKa in data set [3] worked out at 8.2. As to `CC(=O)N1CCN(c2cccc3c2ccn3S(=O)(=O)c2ccccc2)CC1`, in data set [3], the pKa was found to be 0.8. The molecule further registered an inhibition constant Ki in data set [4] of 714 nM. `O=S(=O)(c1ccccc1)n1cc(N2CCN(CC(F)(F)F)CC2)c2ccccc21` came in with a pKa in data set [3] of 3.6. This molecule showed a Ki in data set [4] of 2030 nM. On to `O=S(=O)(c1ccccc1)n1ccc2ccccc21`, for which, in data set [4], the Ki came out at 159 nM. For `CCCCS(=O)(=O)n1ccc2ccc(-c3ccncc3)cc21`, the affinity in data set [4] corresponds to a Ki of 1150 nM. This Ki is about 7.2-fold higher than that of the molecule before. In data set [4], `CN(C)c1cccc2c1ccn2Cc1ccccc1` had a Ki of 2560 nM.

`O=S(=O)(c1ccccc1)n1ccc2c(O)cccc21`: in data set [4], the affinity corresponds to a Ki of 108 nM. On to `CN1CCN(c2cccc3c2ccn3S(=O)(=O)c2ccccc2)CC1`, for which the Ki was 164 nM in data set [6] and 41 nM in data set [5]. In data set [3], the pKa amounted to 7.3. In data set [4], `CN(C)c1cccc2c1ccn2S(C)(=O)=O` showed an inhibition constant Ki of 4720 nM. This counts as single-digit micromolar.

In turn, `CC(=O)N1CCN(c2ccc3ccn(S(=O)(=O)c4ccccc4)c3c2)CC1` registered a pKa in data set [3] of -0.4. For the same molecule, the Ki in data set [4] came out at 97 nM.

In turn, `CC(=O)N1CCN(c2cn(S(=O)(=O)c3ccccc3)c3ccccc23)CC1` returned a pKa in data set [3] of 0.6. Moreover, the affinity in data set [4] corresponds to a Ki of 97 nM.

For the molecule `CCCCS(=O)(=O)n1ccc2c(N(C)C)cccc21`, the inhibition constant (Ki) in data set [4] amounted to 49900 nM. The same measure, in the same setting: in the case of `CN(C)c1cccc2c1ccn2S(=O)(=O)N1CCCCC1` it was 39100 nM. For `c1ccc(Cn2ccc3ccc(-c4ccncc4)cc32)cc1`, in data set [4], affinity was put at a Ki of 3260 nM. This Ki is about 12-fold lower than that of the molecule before. In data set [3], `O=S(=O)(c1ccccc1)n1cc(N2CCCCC2)c2ccccc21` displayed a pKa of 4.5. The molecule also yielded a Ki in data set [4] of 219 nM. In the same order, the values of `O=S(=O)(c1ccccc1)n1ccc2ccc(N3CCCCC3)cc21` are -0.4 and 403 nM. With `O=S(=O)(N1CCCCC1)n1ccc2ccc(-c3ccncc3)cc21`, the Ki in data set [4] amounted to 1660 nM. For `O=S(=O)(c1ccccc1)n1cc(-c2ccncc2)c2ccccc21`, the pKa in data set [3] stood at 5. Also, in data set [4], affinity was put at a Ki of 124 nM. `O=S(=O)(C1CCCCC1)n1ccc2ccc(-c3ccncc3)cc21` came in with a Ki in data set [4] of 2180 nM. For the molecule `O=S(=O)(c1ccccc1)n1ccc2c(N3CCN(CC(F)(F)F)CC3)cccc21`, the pKa in data set [3] is 3.9. The Ki in data set [4] came to 1740 nM. Regarding `O=S(=O)(c1ccccc1)n1ccc2c(-c3ccccc3)cccc21`, the Ki in data set [4] turned out to be 162 nM. For the molecule `COc1cccc2c1ccn2S(=O)(=O)c1ccccc1`, in data set [4], the Ki worked out at 262 nM. On to `O=S(=O)(c1ccccc1)n1ccc2ccc(-c3ccncc3)cc21`, for which the outcome (in data set [1]; on D(2) dopamine receptor; in data set [2]; in data set [5]) was inactive. Also, in data set [3], the pKa was 4.9. The affinity in data set [4] corresponds to a Ki of 38 nM.

Molecule `CS(=O)(=O)n1ccc2ccc(-c3ccncc3)cc21` displayed a Ki in data set [4] of 4050 nM. That is a single-digit micromolar value. In turn, `COc1ccc2c(ccn2S(=O)(=O)c2ccccc2)c1` yielded an inhibition constant Ki in data set [4] of 127 nM. The same measure, in the same setting: the value for `O=S(=O)(c1ccccc1)n1ccc2cc(-c3ccccc3)ccc21` was 558 nM. In data set [3], `CN(C)c1ccc2ccn(S(=O)(=O)c3ccccc3)c2c1` had a pKa of -0.3. This molecule gave a Ki in data set [4] of 211 nM. On to `O=S(=O)(c1ccccc1)n1ccc2c(N3CCCCC3)cccc21`, for which the pKa in data set [3] stood at 5.4. In data set [4], this molecule returned a Ki of 128 nM. On the same counts, the results for `O=S(=O)(c1ccccc1)n1ccc2cc(-c3ccncc3)ccc21` are 4.5 and 409 nM. On the same counts, the results for `O=S(=O)(c1ccccc1)n1ccc2c(-c3ccncc3)cccc21` are 4.9 and 1510 nM.

In data set [3], `O=S(=O)(c1ccccc1)n1ccc2cc(N3CCN(CC(F)(F)F)CC3)ccc21` showed a pKa of 3.4. Further, in data set [4], the Ki was determined as 5250 nM. In the same order, the values of `O=S(=O)(c1ccccc1)n1ccc2cc(N3CCCCC3)ccc21` are 1.9 and 360 nM. In turn, `O=S(=O)(c1ccccc1)n1cc(-c2ccccc2)c2ccccc21` gave an inhibitory constant (Ki) in data set [4] of 146 nM. With `CN(C)c1cccc2c1ccn2S(=O)(=O)C1CCCCC1`, the Ki in data set [4] was 4890 nM. This Ki is about 33-fold higher than that of the molecule before. Still for that read-out and setting: the value for `O=S(=O)(c1ccccc1)n1ccc2ccc(-c3ccccc3)cc21` was 178 nM. Regarding `CC(=O)N1CCN(c2ccc3c(ccn3S(=O)(=O)c3ccccc3)c2)CC1`, the pKa in data set [3] amounted to 0.9. In data set [4], this molecule registered a Ki of 4850 nM.
